A selection: hits, their analogues and other compounds. The true share with any hit is near 3.7%.
NR3A LBD binder: NR3A (human) ligand-binding domain modulation; NR3A LBD differential scanning fluorimetry, Tm shift; 0% = protein alone, 100% = glycine-bound protein; Tm shift relative to glycine control, % at 25 µM; 340,000 tested, 2.5% active; AID 1259313;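 active means melting temperature shift of at least 10% of the positive control shift, at one fixed dose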
MPTP block: inhibitors of mitochondrial permeability transition pore; isolated mouse mitochondria, Ca2+ swelling absorbance, 30 min; AID 602449; 360,000 tested, 1.4% active; inhibition, % at 10 µM;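 active means inhibition of 50% or more, scaled per plate between neutral and stimulator controls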
aDG glyco act: increases alpha dystroglycan glycosylation; Pro5-aDG cells, alpha-DG glycosylation AlphaScreen (IIH6); 0% Pro5, 100% B10-LARGE cell signal; activation, % at 10 µM; 360,000 tested, 0.22% active; AID 624168;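 active means activation of at least 8% versus controls, or a plate z-score of at least 8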;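 further: Pro5 are CHO cells carrying HIG-tagged alpha-DG that lacks glycosylation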
proCasp7 act: activates human procaspase-7, counter-screen for procaspase-3 activators. P55210. recombinant procaspase-7, Ac-DEVD-pNA absorbance 405 nm; D23A/D198A/D206A triple mutant, cannot self-cleave; scale: DMSO 0, 5 µM enzyme 100. activation, % at 8.5 µM. 330,000 tested, 0.093% active. AID 463210;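 active means percent activation above the screen-wide mean plus 3 SD, cut at about 25% in these data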
Target sequence (P55210 whole entry D23A/D198A/D206A): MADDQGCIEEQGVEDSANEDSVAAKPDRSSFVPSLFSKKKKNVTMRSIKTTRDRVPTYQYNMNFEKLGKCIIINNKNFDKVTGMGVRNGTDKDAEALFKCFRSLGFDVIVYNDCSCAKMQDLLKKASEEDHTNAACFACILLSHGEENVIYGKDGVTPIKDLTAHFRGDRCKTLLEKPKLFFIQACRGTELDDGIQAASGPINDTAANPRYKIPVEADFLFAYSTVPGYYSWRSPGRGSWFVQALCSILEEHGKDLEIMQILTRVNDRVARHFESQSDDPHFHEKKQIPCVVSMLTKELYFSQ
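Test system: Procaspase-7 triple mutant (PC-7 D3A). Also added: Ac-DEVD-pNA substrate, 400 µM as added. Schedule: 1 h enzyme–compound preincubation and 2 h substrate reaction, both 25 °C. Signal: p-Nitroaniline absorbance at 405 nm, read at 0 and 120 min. Control set: low DMSO alone, high DMSO plus 5 µM PC-7.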
proCasp3 act: activators of human procaspase-3. P42574. recombinant procaspase-3 D3A, Ac-DEVD-pNA absorbance 405 nm. activation, % at 8.5 µM. 330,000 tested, 0.11% active. AID 463141;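 active means activation above the mean of all tested compounds plus 3 SD, cut at about 21% in these data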
Target sequence (P42574 whole entry D9A/D28A/D175A): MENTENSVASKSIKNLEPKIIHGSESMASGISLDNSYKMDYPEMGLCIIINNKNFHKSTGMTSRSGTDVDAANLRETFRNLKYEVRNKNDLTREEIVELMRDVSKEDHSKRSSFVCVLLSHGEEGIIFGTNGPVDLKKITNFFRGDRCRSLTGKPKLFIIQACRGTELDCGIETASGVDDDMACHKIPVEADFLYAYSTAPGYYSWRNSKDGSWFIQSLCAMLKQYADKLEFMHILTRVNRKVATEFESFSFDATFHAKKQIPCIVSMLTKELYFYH
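Technique: 405 nm absorbance of p-nitroaniline, reads at 0 and 120 min; Test system: Procaspase-3 D3A mutant; Incubation: 1 h enzyme-compound preincubation, then 2 h substrate reaction, 25 °C; Repeats: singlicate, each compound tested once; Benchmarks: low control DMSO wells, high control DMSO plus 5 µM PC-3 D3A.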
Rh123 counter: Rhodamine 123 counter-screen of mitochondrial pore hits. inhibition, % at 10 µM. isolated mitochondria, membrane potential, Rhodamine 123 fluorescence. AID 624504. 5,000 tested, 78% active. shares compounds with MPTP block; in the data active means inhibition above about 22%
MPTP abs DR: dose response confirmation of mitochondrial permeability transition pore inhibitors | shares compounds with MPTP block | isolated mitochondria swelling, absorbance | IC50, µM | 780 tested, 58% active | AID 651561; in the data active means IC50 below about 20 µM
MPTP cs DR: MPTP inhibitor counter-screen activity, dose response; shares compounds with MPTP block; isolated mitochondria counterscreen, fluorescence read-out; IC50, µM; 780 tested, 49% active; AID 651564; in the data active means IC50 below about 80 µM
Hits are given with their value.

C/C(=N\NC(=O)CCC(=O)O)c1c(-c2ccccc2)c2cc(Br)ccc2[nH]c1=O was read as NR3A LBD binder inactive, MPTP block inactive, aDG glyco act inactive, proCasp7 act inactive and proCasp3 act inactive.
Screening C[C@@H]1CN([C@@H](C)CO)C(=O)c2cc(Br)cnc2O[C@H]1CN(C)C(=O)c1ccccc1F returned MPTP block inactive and aDG glyco act inactive.
For O=c1cc(-c2ccccc2)nc2c(Cl)cc(Cl)cn12 the results were MPTP block inactive and aDG glyco act inactive.
Cc1ccc(Oc2ccc(NS(=O)(=O)c3cccc(C(=O)O)c3)cc2)cc1 was read as NR3A LBD binder inactive, MPTP block inactive, aDG glyco act inactive, proCasp7 act inactive and proCasp3 act inactive.
`N#Cc1ccc(-c2nc3ccc(Cl)cn3c2Cc2ccccc2C(F)(F)F)cc1` gave MPTP block inactive and aDG glyco act inactive.
`CO/N=C/C(NC(=O)c1ccc(C(F)(F)F)cc1)C(=O)OC` (configuration not stated) gave NR3A LBD binder inactive, MPTP block inactive, aDG glyco act inactive, proCasp7 act inactive and proCasp3 act inactive.
For CCc1nc2c(OCc3ccc(Cl)cc3Cl)cccn2c1N(C=O)Cc1ccc(OC)cc1 the results were MPTP block inactive and aDG glyco act inactive.
COc1ccccc1NS(=O)(=O)c1cccc(C(=O)NC2CCN(Cc3ccccc3)CC2)c1 was read as MPTP block 80, aDG glyco act inactive, proCasp7 act inactive, proCasp3 act inactive and Rh123 counter 87.
For Cc1cn([C@H]2C[C@H](O)[C@@H](/C=C/C(=O)NCc3ccc(N(C)C)cc3)O2)c(=O)[nH]c1=O the results were MPTP block inactive and aDG glyco act inactive.
`Oc1ccc(C[C@H]2CNCCN2CCc2cccc3ccccc23)cc1` gave NR3A LBD binder inactive, MPTP block 75.6, aDG glyco act inactive, proCasp7 act inactive, proCasp3 act inactive, Rh123 counter inactive, MPTP abs DR 4.75 and MPTP cs DR inactive.
N#Cc1cccc(Nc2c3c(nc4ccccc24)CCC3)c1 was read as MPTP block inactive, aDG glyco act inactive, proCasp7 act inactive and proCasp3 act inactive.
Clc1ccc(OCCOCCN2CCc3ccccc3C2)c(Cl)c1 was read as NR3A LBD binder inactive, MPTP block 100.0, aDG glyco act inactive, proCasp7 act inactive, proCasp3 act inactive, Rh123 counter inactive, MPTP abs DR inactive and MPTP cs DR 31.2.
For Cc1cc(C)nc(/N=C(\N)Nc2cccc(OCc3ccccc3)c2)n1 the results were NR3A LBD binder inactive, MPTP block 82.9, aDG glyco act inactive, proCasp7 act inactive, proCasp3 act inactive and Rh123 counter 64.1.
CC(=O)Nc1ccccc1OCC(=O)c1cc(C)n(Cc2cccs2)c1C was read as NR3A LBD binder inactive, MPTP block 99.9, aDG glyco act inactive, proCasp7 act inactive, proCasp3 act inactive and Rh123 counter 93.5.
Screening O=S(=O)(c1ccc2c(c1)OCCO2)N1CCN(c2ncnc3sccc23)CC1 returned NR3A LBD binder inactive, MPTP block 103.2, aDG glyco act inactive, proCasp7 act inactive, proCasp3 act inactive and Rh123 counter 89.5.
CCN(CC)C(=O)c1ccc(COc2ccc(Cl)c(C)c2)o1 was read as NR3A LBD binder inactive, MPTP block 91, aDG glyco act inactive, proCasp7 act inactive, proCasp3 act inactive and Rh123 counter 85.
S=C(NCCc1ccc(Cl)cc1)NC1CCCC1 was read as NR3A LBD binder inactive, MPTP block 52.9, aDG glyco act inactive, proCasp7 act inactive, proCasp3 act inactive and Rh123 counter 77.8.
For O=C(Cc1c(F)c(F)c(F)c(F)c1F)Nc1nc(-c2ccccc2)cs1 the results were NR3A LBD binder 11.8, MPTP block 54.1, aDG glyco act inactive, proCasp7 act inactive, proCasp3 act inactive and Rh123 counter 92.5.
O=C1C=C(NC(=O)Nc2ccc(Cl)c(Cl)c2)CCC1 was read as NR3A LBD binder inactive, MPTP block 91.3, aDG glyco act inactive, proCasp7 act inactive, proCasp3 act inactive and Rh123 counter 97.9.
For O=C(/C=C/c1ccccc1)NC(NC(=S)Nc1cc(Cl)ccc1Cl)C(Cl)(Cl)Cl (configuration not stated) the results were NR3A LBD binder 29.9, MPTP block 96.9, aDG glyco act inactive, proCasp7 act inactive, proCasp3 act inactive and Rh123 counter 73.5.
For CCOC(=O)CN(C(=O)CSc1nnc(CNc2ccc(C)cc2C)n1CC)c1ccccc1 the results were NR3A LBD binder inactive, MPTP block inactive, aDG glyco act inactive, proCasp7 act inactive and proCasp3 act inactive.
Fc1ccc(Cn2cnc3ccccc32)cc1 was read as NR3A LBD binder inactive, MPTP block inactive, aDG glyco act inactive, proCasp7 act inactive and proCasp3 act inactive.
`O=C(N/N=C/c1c(O)ccc2ccccc12)c1cccc(C(F)(F)F)c1` gave NR3A LBD binder 21.3, MPTP block 98.9, aDG glyco act inactive, proCasp7 act inactive, proCasp3 act inactive and Rh123 counter 42.3.
Screening Cc1ccc(NC(=O)c2ccc(N3CCCC3=O)cc2)cc1S(=O)(=O)N1CCCCC1 returned NR3A LBD binder inactive, MPTP block inactive, aDG glyco act inactive, proCasp7 act inactive and proCasp3 act inactive.
Screening Fc1ccc(-[n+]2nc(Nc3ccccc3)sc2-c2c3ccccc3cc3ccccc23)cc1 returned NR3A LBD binder inactive, MPTP block 92, aDG glyco act inactive, proCasp7 act inactive, proCasp3 act inactive and Rh123 counter 111.
For CSc1ccccc1NC(=O)Nc1cccc(Cl)c1 the results were NR3A LBD binder 10, MPTP block 62, aDG glyco act inactive, proCasp7 act inactive, proCasp3 act inactive and Rh123 counter 85.
O=C(Nc1ccc(S(=O)(=O)Nc2cnc3ccccc3n2)cc1)c1ccc(F)cc1 was read as NR3A LBD binder inactive, MPTP block inactive, aDG glyco act inactive, proCasp7 act inactive and proCasp3 act inactive.
For Cc1ccc(C(=O)Nc2ccc3ncccc3c2)cc1 the results were NR3A LBD binder inactive, MPTP block inactive, aDG glyco act inactive, proCasp7 act inactive and proCasp3 act inactive.
`COc1ccc(S(=O)(=O)NC(CC(C)C)C(=O)NC(C)c2cccs2)cc1` (configuration not stated) gave NR3A LBD binder inactive, MPTP block inactive, aDG glyco act inactive, proCasp7 act inactive and proCasp3 act inactive.

Compound activity deposited in PubChem by several laboratories.
